Measurements published in ChEMBL document CHEMBL1157192, “No carrier added synthesis of O-(2'-[18F]fluoroethyl)-L-tyrosine via a novel type of chiral enantiomerically pure precursor, NiII complex of a (S)-tyrosine Schiff base” (Bioorg Med Chem, 2008).

What was measured:
Details in all cases: in vivo
[1] = system: Kidney; experiment: Biodistribution in kidney of Wistar rat bearing glioma35 rat tumor at 150-180 uCi after 40 mins; format: ADME, organism-based
Method in brief: (§1)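 Male Wistar rats (150–200 g) received 150–180 μCi ([…]) [18F]FET in 0.3 mL isotonic solution via the jugular vein. They were killed at 40 min. Organs were dissected, blotted of blood, weighed and gamma-counted, and values are given as %ID/g, with five rats per time point. Glioma35 homografts grew for 14 days after subcutaneous or intramuscular injection into the right hind limb. Abscesses were raised by turpentine oil (10 μL) into the right hind-limb muscle 24 h before the experiment.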

[2] = system: Blood; experiment: Biodistribution in blood of Wistar rat bearing glioma35 rat tumor at 150-180 uCi after 40 mins; format: ADME, organism-based; method in brief: as §1
[3] = system: Heart; experiment: Biodistribution in heart of Wistar rat bearing glioma35 rat tumor at 150-180 uCi after 40 mins; format: ADME, organism-based; method in brief: as §1
[4] = system: Liver; experiment: Biodistribution in liver of Wistar rat bearing glioma35 rat tumor at 150-180 uCi after 40 mins; format: ADME, organism-based; method in brief: as §1
[5] = Biodistribution in urinary bladder of Wistar rat bearing glioma35 rat tumor at 150-180 uCi after 40 mins; format: ADME, organism-based; method in brief: as §1
[6] = system: Brain; experiment: Biodistribution in brain of Wistar rat bearing glioma35 rat tumor at 150-180 uCi after 40 mins; format: ADME, organism-based; method in brief: as §1
[7] = system: Muscle tissue; experiment: Biodistribution in muscle of Wistar rat bearing glioma35 rat tumor at 150-180 uCi after 40 mins; format: ADME, organism-based; method in brief: as §1
[8] = Biodistribution in tumor of Wistar rat bearing glioma35 rat tumor at 150-180 uCi after 40 mins; format: ADME, organism-based, Neoplasm; method in brief: as §1
[9] = system: Blood; experiment: Biodistribution in blood of Wistar rat bearing turpentine-induced aseptic abscess at 150-180 uCi after 40 mins; format: ADME, organism-based; method in brief: as §1
[10] = system: Kidney; experiment: Biodistribution in kidney of Wistar rat bearing turpentine-induced aseptic abscess at 150-180 uCi after 40 mins; format: ADME, organism-based; method in brief: as §1
[11] = system: Heart; experiment: Biodistribution in heart of Wistar rat bearing turpentine-induced aseptic abscess at 150-180 uCi after 40 mins; format: ADME, organism-based; method in brief: as §1
[12] = system: Liver; experiment: Biodistribution in liver of Wistar rat bearing turpentine-induced aseptic abscess at 150-180 uCi after 40 mins; format: ADME, organism-based; method in brief: as §1
[13] = Biodistribution in urinary bladder of Wistar rat bearing turpentine-induced aseptic abscess at 150-180 uCi after 40 mins; format: ADME, organism-based; method in brief: as §1
[14] = system: Brain; experiment: Biodistribution in brain of Wistar rat bearing turpentine-induced aseptic abscess at 150-180 uCi after 40 mins; format: ADME, organism-based; method in brief: as §1
[15] = system: Muscle tissue; experiment: Biodistribution in muscle of Wistar rat bearing turpentine-induced aseptic abscess at 150-180 uCi after 40 mins; format: ADME, organism-based; method in brief: as §1
[16] = Biodistribution in abscess of Wistar rat bearing turpentine-induced aseptic abscess at 150-180 uCi after 40 mins; format: ADME, organism-based; method in brief: as §1

N[C@@H](Cc1ccc(OCC[18F])cc1)C(=O)O [FLORETYROSINE F18]
Drug uptake [1]: 0.86 % ID/g
Drug uptake [2]: 1.24 % ID/g
Drug uptake [3]: 0.98 % ID/g
Drug uptake [4]: 1.03 % ID/g
Drug uptake [5]: 2.51 % ID/g
Drug uptake [6]: 0.54 % ID/g
Drug uptake [7]: 0.84 % ID/g
Drug uptake [8]: 2.53 % ID/g
Drug uptake [9]: 1.45 % ID/g
Drug uptake [10]: 1.58 % ID/g
Drug uptake [11]: 1.47 % ID/g
Drug uptake [12]: 1.24 % ID/g
Drug uptake [13]: 3.94 % ID/g
Drug uptake [14]: 1 % ID/g
Drug uptake [15]: 1.32 % ID/g
Drug uptake [16]: 1.75 % ID/g
